Laboratory results: ChEMBL document CHEMBL1155924, “Achieving multi-isoform PI3K inhibition in a series of substituted 3,4-dihydro-2H-benzo[1,4]oxazines” (Bioorg Med Chem Lett, 2008)
Calls of active or inactive are those of the source. The calls are words filed in the database; no cut-off is given here.

What was measured:
[1] = target: T1, Phosphatidylinositol 4,5-bisphosphate 3-kinase catalytic subunit delta isoform (Homo sapiens, UniProt O00329); test: Inhibition of PI3K delta
T1 sequence (O00329 whole entry): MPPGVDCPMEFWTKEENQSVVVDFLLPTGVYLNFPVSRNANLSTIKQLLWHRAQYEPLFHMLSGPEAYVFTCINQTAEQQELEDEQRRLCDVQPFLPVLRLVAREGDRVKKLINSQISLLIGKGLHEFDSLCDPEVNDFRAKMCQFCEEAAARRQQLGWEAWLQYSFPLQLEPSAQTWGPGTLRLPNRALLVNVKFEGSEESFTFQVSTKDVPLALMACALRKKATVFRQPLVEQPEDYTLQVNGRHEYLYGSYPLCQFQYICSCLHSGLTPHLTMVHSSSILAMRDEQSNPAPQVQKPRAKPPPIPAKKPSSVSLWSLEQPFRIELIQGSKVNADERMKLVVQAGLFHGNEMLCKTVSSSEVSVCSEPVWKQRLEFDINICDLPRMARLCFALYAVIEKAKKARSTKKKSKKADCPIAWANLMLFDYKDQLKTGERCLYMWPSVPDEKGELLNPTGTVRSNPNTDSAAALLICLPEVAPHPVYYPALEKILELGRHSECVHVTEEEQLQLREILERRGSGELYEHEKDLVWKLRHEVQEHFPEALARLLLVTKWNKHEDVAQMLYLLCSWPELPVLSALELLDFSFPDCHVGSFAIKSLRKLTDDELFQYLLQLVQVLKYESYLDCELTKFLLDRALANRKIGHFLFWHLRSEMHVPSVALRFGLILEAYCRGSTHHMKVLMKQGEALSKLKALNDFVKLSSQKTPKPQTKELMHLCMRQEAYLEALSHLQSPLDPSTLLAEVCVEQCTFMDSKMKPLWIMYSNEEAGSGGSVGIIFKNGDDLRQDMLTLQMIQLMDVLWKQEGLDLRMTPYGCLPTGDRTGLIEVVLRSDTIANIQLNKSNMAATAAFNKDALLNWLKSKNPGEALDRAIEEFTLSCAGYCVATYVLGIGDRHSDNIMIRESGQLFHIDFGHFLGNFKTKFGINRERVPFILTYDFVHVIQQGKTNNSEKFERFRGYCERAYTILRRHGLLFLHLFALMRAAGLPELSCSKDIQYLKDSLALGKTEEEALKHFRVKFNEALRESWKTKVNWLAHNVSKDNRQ

[2] = target: Phosphatidylinositol 4,5-bisphosphate 3-kinase catalytic subunit gamma isoform (Homo sapiens, UniProt P48736); test: Inhibition of PI3K gamma
Phosphatidylinositol 4,5-bisphosphate 3-kinase catalytic subunit gamma isoform, sequence (P48736 whole entry, canonical isoform): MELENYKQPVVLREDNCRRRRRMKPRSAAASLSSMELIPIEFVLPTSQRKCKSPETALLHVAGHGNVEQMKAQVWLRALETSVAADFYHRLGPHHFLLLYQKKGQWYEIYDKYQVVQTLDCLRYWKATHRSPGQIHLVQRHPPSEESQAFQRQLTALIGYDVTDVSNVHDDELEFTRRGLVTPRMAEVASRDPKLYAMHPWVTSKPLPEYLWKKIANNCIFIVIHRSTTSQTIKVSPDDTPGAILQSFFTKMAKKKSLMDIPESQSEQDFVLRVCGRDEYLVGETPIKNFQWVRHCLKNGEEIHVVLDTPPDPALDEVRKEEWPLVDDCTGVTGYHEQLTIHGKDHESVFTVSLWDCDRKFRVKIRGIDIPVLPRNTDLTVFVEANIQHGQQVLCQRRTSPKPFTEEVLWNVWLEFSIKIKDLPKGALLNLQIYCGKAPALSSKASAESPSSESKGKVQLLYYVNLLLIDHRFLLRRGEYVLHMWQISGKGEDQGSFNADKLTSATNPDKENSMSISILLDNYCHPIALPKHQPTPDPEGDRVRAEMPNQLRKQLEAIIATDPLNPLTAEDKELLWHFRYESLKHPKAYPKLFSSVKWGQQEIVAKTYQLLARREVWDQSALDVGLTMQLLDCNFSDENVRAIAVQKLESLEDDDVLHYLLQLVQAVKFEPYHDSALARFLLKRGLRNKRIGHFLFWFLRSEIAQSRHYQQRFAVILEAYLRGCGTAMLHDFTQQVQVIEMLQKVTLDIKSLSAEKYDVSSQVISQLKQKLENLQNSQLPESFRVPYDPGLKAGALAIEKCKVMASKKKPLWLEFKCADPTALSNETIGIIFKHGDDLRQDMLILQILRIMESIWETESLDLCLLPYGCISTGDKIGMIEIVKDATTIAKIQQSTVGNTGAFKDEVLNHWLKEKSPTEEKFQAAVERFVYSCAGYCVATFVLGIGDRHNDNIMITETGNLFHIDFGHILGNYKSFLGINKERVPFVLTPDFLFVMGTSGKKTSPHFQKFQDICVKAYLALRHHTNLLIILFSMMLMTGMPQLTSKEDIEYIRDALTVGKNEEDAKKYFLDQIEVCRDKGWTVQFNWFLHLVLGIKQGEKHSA

[3] = target: Phosphatidylinositol 4,5-bisphosphate 3-kinase catalytic subunit beta isoform (Homo sapiens, UniProt P42338); test: Inhibition of PI3K beta
Phosphatidylinositol 4,5-bisphosphate 3-kinase catalytic subunit beta isoform, sequence (P42338 whole entry, canonical isoform): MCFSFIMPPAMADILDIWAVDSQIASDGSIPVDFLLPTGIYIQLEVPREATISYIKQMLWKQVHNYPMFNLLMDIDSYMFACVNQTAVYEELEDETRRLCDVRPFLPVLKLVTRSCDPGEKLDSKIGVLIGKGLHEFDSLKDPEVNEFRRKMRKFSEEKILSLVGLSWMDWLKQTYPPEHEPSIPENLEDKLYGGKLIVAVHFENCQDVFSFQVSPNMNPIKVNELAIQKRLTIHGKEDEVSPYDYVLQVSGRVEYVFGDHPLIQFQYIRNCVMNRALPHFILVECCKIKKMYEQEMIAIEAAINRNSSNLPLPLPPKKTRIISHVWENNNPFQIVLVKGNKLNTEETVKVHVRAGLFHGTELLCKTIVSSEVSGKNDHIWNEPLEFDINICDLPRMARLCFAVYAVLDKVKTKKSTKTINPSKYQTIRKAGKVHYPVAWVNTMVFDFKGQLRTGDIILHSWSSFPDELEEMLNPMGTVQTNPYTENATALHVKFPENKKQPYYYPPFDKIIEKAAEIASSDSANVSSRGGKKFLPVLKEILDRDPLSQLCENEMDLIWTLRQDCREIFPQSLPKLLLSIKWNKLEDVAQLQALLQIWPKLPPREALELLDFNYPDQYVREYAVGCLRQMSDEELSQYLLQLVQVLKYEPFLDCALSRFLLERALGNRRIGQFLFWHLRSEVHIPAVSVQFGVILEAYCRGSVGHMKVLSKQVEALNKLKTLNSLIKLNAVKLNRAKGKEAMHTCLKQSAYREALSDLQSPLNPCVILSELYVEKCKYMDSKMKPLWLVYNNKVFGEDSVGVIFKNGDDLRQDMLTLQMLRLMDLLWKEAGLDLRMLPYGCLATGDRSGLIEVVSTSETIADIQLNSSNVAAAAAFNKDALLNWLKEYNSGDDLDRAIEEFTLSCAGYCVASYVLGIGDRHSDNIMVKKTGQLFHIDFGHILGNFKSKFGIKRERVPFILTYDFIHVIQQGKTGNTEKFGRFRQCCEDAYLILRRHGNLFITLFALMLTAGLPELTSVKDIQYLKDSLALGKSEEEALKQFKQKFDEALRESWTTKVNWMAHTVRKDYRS

[4] = target: Phosphatidylinositol 4,5-bisphosphate 3-kinase catalytic subunit alpha isoform (Homo sapiens, UniProt P42336); test: Inhibition of PI3K alpha
Phosphatidylinositol 4,5-bisphosphate 3-kinase catalytic subunit alpha isoform, sequence (P42336 whole entry, canonical isoform): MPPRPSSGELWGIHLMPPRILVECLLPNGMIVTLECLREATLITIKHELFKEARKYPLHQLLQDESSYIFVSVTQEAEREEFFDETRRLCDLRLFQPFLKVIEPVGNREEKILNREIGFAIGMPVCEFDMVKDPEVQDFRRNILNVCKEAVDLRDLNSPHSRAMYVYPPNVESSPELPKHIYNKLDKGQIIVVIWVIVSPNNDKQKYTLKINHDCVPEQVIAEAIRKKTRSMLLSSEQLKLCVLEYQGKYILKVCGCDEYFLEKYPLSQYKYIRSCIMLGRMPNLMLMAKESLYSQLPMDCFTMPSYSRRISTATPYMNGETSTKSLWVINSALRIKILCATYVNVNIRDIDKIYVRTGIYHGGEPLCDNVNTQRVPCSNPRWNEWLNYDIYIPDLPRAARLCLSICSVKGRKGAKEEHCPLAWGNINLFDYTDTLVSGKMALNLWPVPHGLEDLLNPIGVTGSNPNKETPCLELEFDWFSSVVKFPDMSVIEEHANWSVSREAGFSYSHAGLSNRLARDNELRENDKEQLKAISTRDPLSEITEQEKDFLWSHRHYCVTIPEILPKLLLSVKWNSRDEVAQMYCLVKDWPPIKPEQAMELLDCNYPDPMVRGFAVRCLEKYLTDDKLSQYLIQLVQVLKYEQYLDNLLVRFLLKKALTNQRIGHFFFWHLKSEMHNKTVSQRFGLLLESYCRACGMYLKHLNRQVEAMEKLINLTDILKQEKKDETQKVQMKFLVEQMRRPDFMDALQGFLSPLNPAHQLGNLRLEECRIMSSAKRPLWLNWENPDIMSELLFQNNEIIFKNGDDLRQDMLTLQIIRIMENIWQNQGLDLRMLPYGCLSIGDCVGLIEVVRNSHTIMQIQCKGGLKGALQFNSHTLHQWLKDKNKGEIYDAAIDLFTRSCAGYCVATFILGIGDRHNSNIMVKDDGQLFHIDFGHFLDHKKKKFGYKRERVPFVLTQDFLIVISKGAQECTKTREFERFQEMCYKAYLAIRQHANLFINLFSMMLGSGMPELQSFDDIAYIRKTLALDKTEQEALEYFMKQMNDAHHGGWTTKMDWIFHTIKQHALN

Neutrophil = test: Inhibition of fMLP-stimulated superoxide production in TNF alpha-primed human neutrophils by spectrophotometry; type: functional, cell-based
Procedure, shortened: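 Human neutrophils were primed with TNFα and stimulated with fMLP, and cellular superoxide production was monitored. Inhibition values are quoted in nM.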

[5] = Clearance in rat microsomes assessed per mg of protein at 0.5 uM; type: ADME, Liver, Microsome; conditions: for microsomal CLint at 0.5 µM: liver microsomes
[6] = Clearance in human microsomes assessed per mg of protein at 0.5 uM; type: ADME, Microsome
[7] = Cmax in Han-Wistar rat at 3 mg/kg, po; type: ADME, organism-based; design: dose 3 mg/kg, route oral; conditions: in vivo
Procedure, shortened: (§1)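 Male-or-unspecified Han–Wistar rats were given a single oral dose of 3 mg/kg. Plasma Cmax is reported in ng/mL and AUC in ng h/mL.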

[8] = target: T2, Testis-specific serine/threonine-protein kinase 1 (Homo sapiens) (UniProt Q9BXA7); test: Inhibition of TSSK1 at 10 uM
T2 sequence (whole entry): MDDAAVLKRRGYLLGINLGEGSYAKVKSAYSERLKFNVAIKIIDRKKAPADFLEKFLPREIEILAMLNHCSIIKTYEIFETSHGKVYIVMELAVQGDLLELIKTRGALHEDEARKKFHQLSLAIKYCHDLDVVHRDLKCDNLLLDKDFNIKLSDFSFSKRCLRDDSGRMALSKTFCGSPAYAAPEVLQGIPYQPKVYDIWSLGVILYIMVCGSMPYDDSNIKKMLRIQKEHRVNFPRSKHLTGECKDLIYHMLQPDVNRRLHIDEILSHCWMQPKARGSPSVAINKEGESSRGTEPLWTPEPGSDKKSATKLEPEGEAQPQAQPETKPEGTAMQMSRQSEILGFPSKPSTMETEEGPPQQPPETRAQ

[9] = AUC in Han-Wistar rat at 3 mg/kg, po; type: ADME, organism-based; design: dose 3 mg/kg, route oral; conditions: plasma; procedure, shortened: as §1
[10] = target: T3, Serine/threonine-protein kinase mTOR (Homo sapiens, UniProt P42345); test: Inhibition of mTOR at 10 uM
[11] = target: Serine/threonine-protein kinase pim-1 (Homo sapiens) (UniProt P11309); test: Inhibition of PIM1 at 10 uM
Serine/threonine-protein kinase pim-1 (Homo sapiens), sequence (P11309 whole entry, looked up): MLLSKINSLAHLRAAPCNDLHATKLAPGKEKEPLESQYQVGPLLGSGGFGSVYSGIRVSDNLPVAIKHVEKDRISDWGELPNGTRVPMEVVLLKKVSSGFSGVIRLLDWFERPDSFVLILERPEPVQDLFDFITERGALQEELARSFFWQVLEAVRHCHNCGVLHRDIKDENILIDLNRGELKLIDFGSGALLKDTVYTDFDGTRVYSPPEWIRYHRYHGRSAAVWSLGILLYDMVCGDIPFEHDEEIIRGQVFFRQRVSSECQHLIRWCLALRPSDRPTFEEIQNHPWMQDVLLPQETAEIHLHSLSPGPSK

Rattus norvegicus = test: Inhibition of anti-CD3-induced IL2 release in po dosed Lewis rat blood; type: functional
Procedure, shortened: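 Acute T-cell activation was induced by anti-CD3 antibody in male Lewis rats. Compound was given orally, and IL2 released into blood was measured. Percent inhibition of IL-2 was plotted against log dose (mg/kg) to derive ED50. Values are mean ± SEM, n = 8.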

Hepatocyte = test: Clearance in rat hepatocyte assessed per mg of protein at 2 uM; type: ADME, cell-based, Liver; conditions: hepatocytes
[12] = target: T3, Serine/threonine-protein kinase mTOR; test: Inhibition of mTOR
[13] = Inhibition of CK1 at 10 uM
[14] = Inhibition of CaMK2 at 10 uM

IC50 [1] [nM] | IC50 [2] [nM] | IC50 [3] [nM] | IC50 [4] [nM] | SMILES | further results
605 | 531 | 1620 | – | Cc1ccc2c(c1)OCCN2c1nc2c(s1)C(=O)NC(C)(C)C2 | –
94 | 159 | 1050 | 825 | CC1(C)CC(=O)c2sc(N3CCOc4ccc(-c5ccncc5)cc43)nc2C1 | –
155 | 210 | 834 | – | CC1(C)Cc2nc(N3CCOc4ccc(C5CC5)cc43)sc2C(=O)N1 | –
17 | 77 | 298 | 188 | CC1(C)CC(=O)c2sc(N3CCOc4ccc(-c5cn[nH]c5)cc43)nc2C1 | –
11200 | 16800 | 11700 | – | CC1(C)Cc2nc(N3CCOc4c(F)cccc43)sc2C(=O)N1 | –
51 | 107 | 325 | 636 | Cc1nc(-c2ccc3c(c2)N(c2nc4c(s2)C(=O)NC(C)(C)C4)CCO3)c[nH]1 | –
5730 | 6650 | 5310 | 11300 | CC1(C)CC(=O)c2sc(N3CCOc4ncccc43)nc2C1 | –
366 | 318 | 1450 | – | CC(=O)c1ccc2c(c1)N(c1nc3c(s1)C(=O)NC(C)(C)C3)CCO2 | –
1050 | > 20000 | – | > 20000 | CC1(C)CC(=O)c2sc(N3CCOc4cc(-c5ccccc5)ccc43)nc2C1 | –
357 | 617 | 964 | 1810 | Cc1ccc2c(c1)N(c1nc3c(s1)C(=O)NC(C)(C)C3)CCO2 | –
123 | 189 | 623 | 791 | CC1(C)Cc2nc(N3CCOc4ccc(-c5ncccn5)cc43)sc2C(=O)N1 | –
21 | 28 | 452 | 116 | Cc1ccc(-c2ccc3c(c2)N(c2nc4c(s2)C(=O)NC(C)(C)C4)CCO3)cn1 | Cmax [7]: 649 ng/mL; IC50 (Neutrophil): 57 nM; microsomal CLint at 0.5 µM [5]: 17 µL/min/mg; inhibition [8]: > 80%; AUC [9]: 2880 ng·h/mL; Activity [10]: inactive; microsomal CLint at 0.5 µM [6]: 25 µL/min/mg; inhibition [11]: > 80%; ED50 (Rattus norvegicus): 15 mg/kg; CL (Hepatocyte): 7 µL/min/mg; IC50 [12]: > 15 µM; inhibition [13]: > 80%; inhibition [14]: > 80%
15300 | – | – | – | Cc1cccc2c1OCCN2c1nc2c(s1)C(=O)NC(C)(C)C2 | –
7570 | > 20000 | 10300 | > 20000 | CN(C)Cc1ccc2c(c1)N(c1nc3c(s1)C(=O)NC(C)(C)C3)CCO2 | –
81 | 163 | 727 | 736 | CC1(C)Cc2nc(N3CCOc4ccc(-c5cnc[nH]5)cc43)sc2C(=O)N1 | –
20 | 113 | 376 | 172 | CC1(C)CC(=O)c2sc(N3CCOc4ccc(-c5cccnc5)cc43)nc2C1 | –

SMILES | IC50 [1] [nM] | IC50 [2] [nM] | IC50 [3] [nM] | IC50 [4] [nM] | further results
CC1(C)CC(=O)c2sc(N3CCOc4ccc(-c5ccccc5)cc43)nc2C1 | 80 | 854 | 7990 | 2670 | IC50 (Neutrophil): 267 nM; clearance ([5]; microsomes, 0.5 µM): 15 µL/min/mg; clearance ([6]; 0.5 µM): 18 µL/min/mg
CC1(C)Cc2nc(N3CCOc4ccc(-c5ccccc5)cc43)sc2C(=O)N1 | 50 | 80 | 3660 | – | IC50 (Neutrophil): 573 nM; microsomal CLint at 0.5 µM [5]: 39 µL/min/mg; microsomal CLint at 0.5 µM [6]: 21 µL/min/mg
